Variants at the floor of the assay were thinned out.
B1: tRNA (parent)
chain: GUUCCGUUGGCGUAAUGGUAACGCGUCUCCCUCCUAAGGAGAAGACUGCGGGUUCGAGUCCCGUACGGAACG

Variants of: B1
Test: yeast fitness relative to wild type (ratio to wild type); higher = fitter; tRNA-Arg(CCU), competitive growth, 37 C, YPD
How it was run: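 The tRNA-Arg(CCU) gene variants were made by chemical synthesis with a 3% per-site mutation rate at 69 sites and inserted at the native genomic locus of Saccharomyces cerevisiae. After pooling, the strains were competed in YPD at 37°C for 24 hours in six parallel replicates. Gene amplicons from the start population and each end population were read by 100-nucleotide paired-end sequencing, and Darwinian fitness relative to wild type was taken from genotype frequency changes. Genotypes needed ≥ 100 starting reads, and estimates < 0.5 were set to 0.5.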

| Variant | yeast fitness |
| --- | --- |
| GUUCCGCUGGCGUAAUGGUAACGCGUCUCCCUCUUAAGGAGAAGACUGCGGCUUCGAGUCCCGUACGGAACG | 0.579 |
| GUUCCGCUGGCGUAAUGGUAACGCGUCUCCCUCCUAAGGAGAAGAUUGCGGGUUCGAGUCACGUACAGAACG | 0.561 |
| GUUCCGCUGGCGUAAUGGUAACGCGUCUCCCUCCUAAGGAGAAGACUGAGGGUUCGAGUCCUGUACGGAUCG | ≤ 0.5 |
| GUUCCGCUGGCGUAAUGGUAACGCGUCUCCCUCCUAAGGAGAAGACUGGGGGUUCGAGUCCCAUACGGAACG | 0.748 |
| GUUCCGCUGGCGUAAUGGUAACGCGUCUCCCUCCUAAGGAGAAGACUGUGGGUUCGAGUCCCGUACGGAACG | 0.873 |
| GUUCCGCUGGCGUAAUGGUAACGCGUCUCCCUCCUAAGGAGAAGACUGCGGGUUCGAGUCCGGUACGGAACG | 0.61 |
| GUUCCGCUGGCGUAAUGGUAACGCGUCUCCCUCCUAAGGAGAAGACUGCGGGUUCGAGUCCUGUACGGAACG | 0.802 |
| GUUCCGCUAGCGUAAUGGUAACGCGUCUCCGUCCUAAGGAGAAGACUGCGGGUUCGAGUCCCGUACGGAACG | 0.77 |
| GUUCCGCUAGCGCAAUGGUAUCGCGUCUCCCUCCUAACGAGAAGAAUGCGGGUUCGAGUCCCGUACGGAACG | ≤ 0.5 |
| GUUCCGCUAGCGCAAUGGUAUCGCGUCUCCCUCCUAAGGAGAAGACUGCGGGUUCAAGUCCCGUACGGAACG | ≤ 0.5 |
| GUUCCGCUCGCGUAAUGGUAACACGUCUCCCUCCUCAGGAGAAGACUGCGGGUUCGAGUCCCGUAAGGAACG | 0.544 |
| GUUCCGCUGCCGUAAUGGUAACGUGUCUCCCUCCUAAGGAGAAGAUUGCGGGUUCGAGUCCCCUACGGAACG | ≤ 0.5 |
| GUUCCGCUGGCAUAAUGGUAACGCGUCUCCUUCCUAAGGAGAAGACUGCGGAUUCGAGUCCCGUACGGAACG | ≤ 0.5 |
| GUUCCGCUGGCGUAAUAGUAACGCGUCUCCCUCCUAAGGAGAAGACUGCGGGUUAGAGUCCCGUACGGAACG | ≤ 0.5 |
| GUUCCGCUGGCGUAAUAGUAACGCGUCUCCCUCCUAAGGAGAAGACUGCGGGUUCGAGUCCUGUACGGAACG | ≤ 0.5 |
| GUUCCGCUGGCGUAAUCGUGACGCGUAUCCCUCCUAAGGAGAAGACUACGGGUUCGAGUCCCGUACGGAACG | 0.509 |
| GUUCCGCUGGCGUAAUGAUAACGCGUCUCCCUCCUAAGGAACAGACUGCCGGUUCGAGUCCCGUACGGAGCG | ≤ 0.5 |
| GUUCCGCUGGCGUAAUGGUAACGCGUCUCCCUCCUAAAGAGAAGACUGCAGGUUCGAAACCCGUACGGAACG | 0.579 |
| GUUCCGCUGGCGUAAUGGUAACGCGUCUCCCUCCUAAGGAACAGACUGCCGGUUCGAGUCCCGUACGGAACG | 0.592 |
| GUUCCGCUGGCGUAAUGGUAACGCGUCUCCCUCCUAAGGAACAGACUGCCGGUUCGAGUCCCGUACGGAGCG | 0.571 |
| GUUCCGCUGGCGUAAUGGUAACGCGUCUCCCUCCUAAGGAACAGACUGCCGGUUCGAGUCCCGUACCGAACG | ≤ 0.5 |
| GUUCCGCUGGCGUAAUGGUAACGCGUCUCCCUCCUAAGGAUAAGACUGCGGGUUCGACUCCCGUACGGAACG | ≤ 0.5 |
| GUUCCGCUGGCGUAAUGGUAACGCGUCUCCCUCCUAAGGAGAACACUGCGGGUUCGAGUCCCGUACGGAACG | 0.84 |
| GUUCCGCUGGCGUAAUGGUAACGCGUCUCCCUCCUAAGGAGAAGACUACGGGUUCGAGUCCCGUACGGAACG | 0.884 |
| GUUCCGCUGGCGUAAUGGUAACGCGUCUCCCUCCUAAGGAGAAGACUCCGGGUUCGAGUCCCGUACGGAACG | 0.828 |

| Variant | yeast fitness |
| --- | --- |
| GUUCCGCUGGCGUAAUGGUAACGCGUCUCCCUCCUAAGGAGAAGACUGCGGGUUCGAGUCCCCUACGGAACG | 0.611 |
| GUUCCGCUGGCGUAAUGGUAACGCGUCUCCCUCCUAAGGAGAAGACUGCGGGUUCGAGUCCCGUACUGAUCG | 0.544 |
| GUUCCGCUGGCGUAAUGGUAACGCGUCUCCCUCCUAAGGAGAAGACUGCGGGUUCGAGUCCCGUACGAAACG | 0.87 |
| GUUCCGCAGGCGUAAUGGUGACGGGUCUCCCUCCUAAGGAGAAGACUGCGGGUUCGAGUCCCGCACGGAACG | ≤ 0.5 |
| GUUCCGCAGGCGUAAUGGUAACGCGUUUCCCUCCUAAGGAGAAGACUGCGGGUUCGAGUCCCGUACGGAACG | ≤ 0.5 |
| GUUCCGCAGGCGUAAUGGUAACGCGUCUCCCUCCUAAGGAGAAGACUGCGGGUUCGAGUCCUGUACGGAACG | ≤ 0.5 |
| GUUCCGCUGGCGAAAUGGUAACGUGUCUCCCUCCUAAGGAGAAGACUGCUAGUUCGAGACCCGUCCGGAACG | ≤ 0.5 |
| GUUCCGCUGGCGCAAUGGUAACGCGUCUCCGUCUUAAGGAGAAGACUGCGGGUUUGAAUCUCGUACGGAACG | ≤ 0.5 |
| GUUCCGCUGGCGUAAGGGUAACGCGUCUUCAUCCUAAGGAGAAGAUUGCGGGUUCGAGUCCCGUACGGAACG | 0.566 |
| GUUCCGCUGGCGUAAUGGUAACGCGACUCCCUCCUAAGGAGAAGACUGCGGGUUCGAGUCCCGUACGGAACG | 0.777 |
| GUUCCGCUGGCGUAAUGGUAACGCGGCUCCCUCCUAAGGAGAAGACUGCGGGUUCGAGUCCCGUACGGAACG | 0.649 |
| GUUCCGCUGGCGUAAUGGUAACGCGUCCCCCUCCUAAGGAGAAGACUGCGGGUUUGAGUCCCGUACGGAACG | ≤ 0.5 |
| GUUCCGCUGGCGUAAUGGUAACGCGUCUCCCCGCUAAGGAGAAGACUGCGGGUUCGAGUCCCGUACGGAGCG | ≤ 0.5 |
| GUUCCGCUGGCGUAAUGGUAACGCGUCUCCCGCCUAAGGAGAAGACUGCGGGUUCGAGUCCCGUACGGAACG | 0.576 |
| GUUCCGCUGGCGUAAUGGUAACGCGUCUCCCGCCUAAGGAGAAGACUGCGGGUUCGAGUCCCGUACGCAACG | ≤ 0.5 |
| GUUCCGCUGGCGUAAUGGUAACGCGUCUCCCUCCCAAGGAGAAGACUGCGGGUUCGAGUCCCGUACGGAACG | 0.86 |
| GUUCCGCUGGCGUAAUGGUAACGCGUCUCCCUCCUAAGGAGAAGACUGCGGGAUCGAGUCCCGUACGGAGCG | ≤ 0.5 |
| GUUCCGCUGGCGUAAUGGUAACGCGUCUCCCUCCUAAGGAGAAGACUGCGGGGUCGAGUCCCGUACGGAACG | ≤ 0.5 |
| GUUCCGCUGGCGUAAUGGUAACGCGUCUCCCUCCUAAGGAGAAGACUGCGGGUUCGAGUCCCGAACGGAACG | 0.923 |
| GUUCCGGUGGCGUGAUGGUAACGCGUCUCCCUCCGAAGGAGAAGAAUGCGGGUUCGAGUCCCCUUCGGAACG | ≤ 0.5 |
| GUUCCGGUGGCGUUAUGGAAAUGCGUCUCCCUCCUAAGGAGAAGACUGCGGGUUCGAGUCACGUACGGAACG | ≤ 0.5 |
| GUUCCGGUGGCGUACUGGUAACGUGUCUCCCUCCUAAGGAGAGGACUGCGAGUCCGAGUCCCGUACCGAACG | 0.78 |
| GUUCCGGUGGCGUACAGGUAACGCGUCUCCCUGCUACGGAGAAGACUGAGGGCUCGAGUCCCGUACGGAACG | ≤ 0.5 |
| GUUCCGGUGGCGUAGUGGUAACGCGUCUCCCUCCUAAGGAGAAGACUGCGGGUUCGAGUCCCGUACGGAACG | 0.913 |
| GUUCCGGUGGCGUAGUGGCAGCGCGUCUCCCUCCUAAGGAAAAGACUGCGGGUUCGAGUCCCGUACGGAACG | 0.535 |

| Variant | yeast fitness |
| --- | --- |
| GUUCCGGUGGCGUAAUGGUGACGCGUUUCCCUCCUAAGGAGAAGACUGGGGCUUCGAGUCCCGUACGGAGCG | ≤ 0.5 |
| GUUCCGGUGGCGUAAUGGUACCGCGUCUCCCUCCUAAGGAGAACACUGCGGGUUCGAGUCCCGUACGGUACG | ≤ 0.5 |
| GUUCCGGUGGCGUAAUGGUACCGCGUCUCCCUCCUAAGGAGAAGACUGCGGGUUCGAGACCCGUACGGAACG | ≤ 0.5 |
| GUUCCGGUGGCGUAAUGGUAGCGCGCCUCCAUCCUAACGAGAAGACUGCGGGUUCGAGUCCCGUACGGAACG | ≤ 0.5 |
| GUUCCGGUGGCGUAAUGGUAACGCGUCUCCCUCCUCAGGAGAAGACUGCGGGUUCGAGUCCCGUACGGAACG | 0.614 |
| GUUCCGGUGGCGUAAUGGUAACGCGUCUCCCUCCUAAGGUGAAGACUGCGGGUUCGAGUCCCGUACGGAACG | 0.985 |
| GUUCCGGUGGCGUAAUGGUAACGCGUCUCCCUCCUAAGGAGAAGACUGCGGGUUCGGGUCCCGUACGGAACG | 0.72 |
| GUUCCGGUGGCGUAAUGGUAACGCGUCUCCCUCCUAAGGAGAAGACUGCGGGUUCGAGUCCCGUGUGGAACG | 0.876 |
| GUUCCGGUGGCGUAAUGGUAACGCGUCUCCCUCCUAAGGAGAAGACUGCGGGUUCGAGUCCCGUACGGAUCG | 1.01 |
| GUUCCGGUGGAGUAAUGGUAAGGCGUCUCGCUCCUAAGGAGAAGACUGCGGGUUCGAGUCCCGUACGGAACG | ≤ 0.5 |
| GUUCCGGUGGGGUAAUGGUAACGCGUCUCCCUCUUAAGGAAAAGACUGCGGGUUCGAGUCCCGUACGGAACG | 0.525 |
| GUUCCGGUGGUCUAAUGGUAACGCGUCUCCCUUCUAAGGAGAAGACUGCGGGUUCGACUCCCGUACGGAACG | ≤ 0.5 |
| GUUCCGGUGGCGUAAUGGUAAGGCGUCUCCCUCCUAAGGAGAAGACUGCAGGUUCGAGUCCCGUACGGAACG | 0.514 |
| GUUCCGGUGGCGUAAUGGUAAGGCGUCACCGUCCUAAGGAGAAGACUGCGGGUUAGAGUCCCGUACGCAACG | ≤ 0.5 |
| GUUCCGGUGGCGUAAUGGUAACGUGUCUCCCUCCUAAGGAGAAGGCUGCGGGUUCGAGUCCCGUACGGAACG | 0.601 |
| GUUCCGGUGGCGUAAUGGUAACGUGUCUCCCUUCUAAGGAGAAGACUGCGGGUUCGAGUCCCGUACGGAACG | 0.568 |
| GUUCCGGUGGCGUAAUGGUAACGCGUGUCCCUCCUAAGGUGAAGACUGGGGGUUCGAGUCCCGUACGGAACG | ≤ 0.5 |
| GUUCCGGUGGCGUAAUGGUAACGCGUGUCACUCCUAAGGAGAAGACUGCGGGUUCGAGUCCGGUACGGAACG | ≤ 0.5 |
| GUUCCGGUGGCGUAAUGGUAACGCGUGUCCCUCCUAAGCAGAAGACCGGGGGUUCGGGUCCCGUACGGAACG | ≤ 0.5 |
| GUUCCGGUGGCGUAAUGGUAACGCGUGGCCCUCCUAAGGAGAAGACUGCGGGUUCGAGUCCCGUACGGAACG | 0.531 |
| GUUCCGGUGGCGUAAUGGUAACGCGUUUCCCUCCUAAGGAGAAGACUGCGGGUUCGAGUCCCGUACGGAACG | 0.792 |
| GUUCCGGUGGCGUAAUGGUAACGCGUCUACCUCAUAAGGAGAAGACUGCGGGUUCGAGUCCAGUACGGAACG | ≤ 0.5 |
| GUUCCGGUGGCGUAAUGGUAACGCGUCUGCCUCCUAAGGAGAAGAUUGCGGGUUCGAGUCCCGUUCGGAACG | ≤ 0.5 |
| GUUCCGGUGGCGUAAUGGUAACGCGUCUGCCUCCUAAGGAGAAGAUUGCUGGUUCGAGUCCCGUACGGAACG | ≤ 0.5 |
| GUUCCGGUGGCGUAAUGGUAACGCGUCUCUCUCCUGAGGAGAAGACUGCGGGUUGGAGUCCCGUACGGAACG | ≤ 0.5 |

Reference: the RNAGym collection of RNA variant scans (doi:10.1126/science.aae0568)
